Unmarked numbers belong to inactive results. Inconclusive results are not listed. Activity calls are given as the source filed them.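 The calls were made as follows, unless noted: active = viability increase at or above a cutoff of the median across tested compounds plus 3 SD (cut at about 8.5% in these data, passing the limit was not always enough); inconclusive = some gains above the cutoff, reason not given; inactive = the rest.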
Legend:
[1] = OD615 S. cerevisiae growth inhibition, permissive medium, pilot counter-assay, permissive growth control for S. cerevisiae lifespan shortening project (AID 705;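 active = growth inhibition above 25% in both replicates, a cutoff set 3 SD above the mean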); details: OD615, 24 h, at 10 µM, stronger effect = higher value
Procedure, shortened: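 System – S. cerevisiae with engineered DeaD lifespan system · Buffer or medium – SC raffinose/galactose permissive medium · Schedule – cells pre-grown 4 h, then 24 h compound exposure, 30 °C humidified · Technique – culture turbidity as optical density at 615 nm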

[2] = Restrictive medium S. cerevisiae growth inhibition, OD615, pilot screen of yeast lifespan reduction project, restrictive growth control (AID 706;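 active = growth inhibition above a set limit, 3 SD over mean compound inhibition, in both replicates, cut at about 43% in these data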;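 also: modified DeaD lifespan yeast strain shifted to restrictive glucose medium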); details: OD615, 48 h, at 10 µM, stronger effect = higher value
Procedure, shortened: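 Material: engineered S. cerevisiae DeaD strain / Medium: glucose-based CSMM-D restrictive medium / Compound: single dose of 10 µM compound final, 0.25% DMSO / Timing: 4 h pre-incubation, 48 h exposure at 30 °C / Technique: OD615 absorbance reading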

[3] = viability gain of MRP-1-high H69AR cells under doxorubicin, pilot screen, MRP-1 activator project, CellTiter-Glo, duplicate (AID 807); details: H69AR viability with doxorubicin, CellTiter-Glo luminescence; at 10 µM; stronger effect = higher value;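 also: compound pretreatment 18-22 h then 72 h combined with doxorubicin; 0% = doxorubicin alone and 100% = vehicle without doxorubicin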
[4] = growth suppression of beta-catenin knockout HCT116, pilot screen, human colon tumor cells (AID 823;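 active = cell viability at or below a set limit in both duplicate runs, the limit being the all-compound median minus 4 SD, cut at about 23% in these data, passing the limit was not always enough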;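 also: 0% = wells killed by 20 µM Hyamine and 100% = untreated DMSO cell wells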); details: CellTiter-Glo, 60 h, at 10 µM, stronger effect = lower value
[5] = growth suppression of PTEN-deleted HCT116, pilot screen, cell-based, HCT116 clonal line, CellTiter-Glo (AID 824;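 active = viability at or below 27.92% in each of two runs, the all-compound median minus 4 SD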;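 also: 0% = 20 µM Hyamine control and 100% = vehicle cell control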); details: 60 h, at 10 µM, stronger effect = lower value
[6] = inhibitors of the yeast RAM network, pilot screen, dse1pr::URA3 reporter, 5-FOA selection (AID 869;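 active = inhibition over a set limit, the all-compound mean plus 3 SD, in both replicate runs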;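 also: 0% = DMSO wells with no growth and 100% = 10 µM 1-NA-PP1 with full growth; RAM network block rescues cells from 5-FOA so hits raise OD615 growth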); details: S. cerevisiae dse1pr::URA3 5-FOA growth, OD615, 2 d; at 10 µM; stronger effect = higher value; strain carries analog-sensitive mutant Cbk1 kinase
[7] = RAM signaling pathway blockade in yeast – S. cerevisiae, Pdr1DBD-CYC8 efflux-inhibited sensitized strain, primary screen (AID 1298;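 active = RAM network inhibition above 8.4% in each of two replicates, 3 SD over the compound average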;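 also: 0% = DMSO untreated cells without growth and 100% = 10 µM 1-NA-PP1 full growth; higher means more yeast growth rescued from 5-FOA killing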); details: S. cerevisiae cbk1-as DSE1-URA3 strain, 5-FOA growth OD615, 2 d; at 50 µM; stronger effect = higher value

Structure (SMILES) | growth inhibition [1] | growth inhibition [2] | viability increase [3] | viability [4] | viability [5] | inhibition [6] | RAM network inhibition [7]
O=C(Cn1cc2c(n1)CCCCC2)NC1CCCCCC1 | -9.25% | -9.21% | -3.6% | 97.1% | 89% | 0.43% | 0.21%
CC(C)(C)c1ccc(-c2nnc3sc(-c4ccccn4)nn23)cc1 | -19.2% | -24.6% | 0.61% | 100% | 89.2% | 2.01% | 1.31%
Cc1cccc(NC(=O)C2CCN(S(=O)(=O)c3cccc4cccnc34)CC2)n1 | -2.91% | 4.94% | -3.03% | 87.2% | 84.7% | 1.35% | 1.44%
Cc1nc(N2CCCCC2)c2sc(=S)n(C)c2n1 | -7.24% | 7.63% | 1.13% | 82.2% | 81.9% | 0.955% | 2.15%
COc1ccccc1OCCNC(=O)c1ccc(S(=O)(=O)N(C)C)cc1 | -3.92% | 3.39% | -1.91% | 100% | 91.9% | -0.715% | 2.71%
COc1cc(NC(=O)c2cc3ccccc3o2)c(OC)cc1Cl | -7.12% | -6.08% | -4.12% | 80.7% | 73.6% | 3.16% | 9.24%
CCCCCN=C(C)c1c(O)c2ccccc2oc1=O | 1.51% | 1.03% | 1.19% | 94.8% | 90.7% | -0.66% | -1.55%
CCCCCn1c(CCNC(=O)c2cccs2)nc2ccccc21 | -9.44% | -0.75% | -2.25% | 94.2% | 86.4% | 2.39% | 0.13%
COc1ccc(-n2c(Cc3cc(=O)[nH]c(=O)[nH]3)nnc2SCc2ccccc2)cc1 | 6.28% | -3.2% | -0.7% | 108% | 103% | 0.455% | 3.82%
CC(=O)C1C(c2ccc(O)cc2)NC(=O)NC1(O)C(F)(F)F (configuration not stated) | -15.9% | -25.1% | -1.41% | 102% | 98.7% | 2.78% | 4.56%
O=C(NCc1cccnc1)c1cnn2ccccc12 | -7.88% | -0.235% | -1.28% | 106% | 90.9% | 1.62% | 0.38%
CCc1c(C)nc(SCC(=O)Nc2ccc(Br)cc2)[nH]c1=O | -11.9% | 0.39% | 1.64% | 98.3% | 103% | 1.89% | 3.9%
COc1ccccc1N1CCN(c2cc(=O)n(-c3ccc(Cl)cc3)c(=O)[nH]2)CC1 | -5.8% | -7.77% | -2.22% | 84.4% | 77.7% | 1.07% | 7.55%
Cc1oc(-c2cccc(Cl)c2)nc1CN1CCCC(C(=O)NC(C)c2ccc3c(c2)OCCO3)C1 (configuration not stated) | -7.17% | -16.3% | -4.74% | 33.7% | 37.5% | 2.46% | 5.6%
CCCSc1nc2c(c(=O)n1CC)SC(C)C2 (configuration not stated) | -2.71% | -13% | -2.02% | 105% | 88.5% | 1.4% | 2.48%
CC(C)(C)NC(=O)c1ccc(NC(=O)C2COc3ccccc3O2)cc1 (configuration not stated) | -6.05% | -6.04% | -0.73% | 99.3% | 96.4% | 1.9% | -0.88%
CCO/C(C)=C1\C(=O)N(CC)c2ccccc21 | -9.62% | -5.21% | -1.57% | 96.7% | 97.2% | -0.745% | 2.08%
COC(=O)CC1SC(=O)NC1=Nc1ccccc1 (configuration not stated) | -7.63% | -0.1% | 0.96% | 106% | 89.1% | 1.42% | 4.94%
O=C(O)CCn1c(=O)[nH]c2ccccc2c1=O | -6.32% | -15.1% | 0.62% | 109% | 105% | 1.34% | 0.63%
COc1ccc(N(CC(=O)NC2CCCCC2)S(=O)(=O)c2cccnc2)cc1 | -2.11% | 3.61% | -1.68% | 99.6% | 105% | 1.57% | 2.86%
CNC(=O)c1c[nH]n2c(=O)c(Cc3ccccc3F)c(C)nc12 | -2.95% | -3.94% | -0.89% | 87.7% | 91.6% | 1.17% | 3.18%
CC1CCCC(C)N1C(=O)Cn1c(=O)sc2ccccc21 (configuration not stated) | -4.41% | 8.62% | -3.08% | 97.8% | 90.6% | 0.87% | 4.18%
O=C(NCCCN1CCCCC1)C1(S(=O)(=O)c2ccc(Cl)cc2)CC1 | -12.4% | -14% | -1.07% | 103% | 97.2% | 1.6% | 2.82%
COc1cc(Nc2cc(C)nc3nc(C)nn23)cc(OC)c1OC | 2.3% | 6.15% | -1.11% | 95.7% | 104% | 0.525% | 4.23%
C=C(C)CC1N(c2cccc(OC)c2)C(=O)C2C(C(=O)O)C3C=CC21O3 (configuration not stated) | -5.17% | 4.84% | -1.04% | 103% | 95.3% | -0.415% | 5.36%

Structure (SMILES) | growth inhibition [1] | growth inhibition [2] | viability increase [3] | viability [4] | viability [5] | inhibition [6] | RAM network inhibition [7]
OCCN1CCN(Cc2cc(Br)cc(Br)c2O)CC1 | -18.3% | -14% | -2.23% | 92.6% | 96.3% | 2.87% | -0.43%
CCCCC(=O)OCCNC(=O)c1cc2ccccc2oc1=O | -3.98% | -0.93% | -2.04% | 92.3% | 95.2% | 2.96% | 2.46%
COc1ccc(NC(=O)c2cc3ccccn3n2)cc1 | -2.21% | 0.42% | -0.18% | 81% | 73.1% | -0.545% | 0.83%
O=C(Nc1c(C(=O)N2CCCCC2)cnn1-c1ccccc1)c1ccccc1 | -13.8% | -4.25% | -1.28% | 105% | 92% | 1.99% | 2.44%
COc1ccc(C2C(C(=O)NC(C)C)c3ccccc3C(=O)N2C)cc1OC (configuration not stated) | -12.9% | -13.2% | -0.58% | 105% | 101% | 0.95% | 5.34%
COc1ccc(C)cc1NC(=O)CSc1nnc(-c2ccc(OC)c(OC)c2)n1N | 3.19% | 14% | -1.57% | 102% | 98.9% | 0.235% | 7.82%
N#CN=C1SCCS1 | -5.58% | -14.9% | -0.61% | 103% | 99% | 1.71% | 0.1%
COc1cc(C(=O)n2nc(C)cc2C)cc(OC)c1OC | -9.3% | -12.6% | -0.4% | 99.5% | 98.9% | 1.08% | 2.67%
Cc1ccccc1NC(=O)CSC(N)=O | -1.39% | 14.1% | -4.63% | 89.4% | 91% | 0.48% | 8.45%
CCOc1ccc2nc(NC(=O)Nc3cccs3)sc2c1 | -10.4% | -19.9% | -3.88% | 40.1% | 31.6% | 1.08% | 0.79%
NCCCC(=O)N1c2ccccc2Sc2ccccc21 | -16% | 3.53% | -2.97% | 73.2% | 73.9% | 2.5% | 0.52%
CN(C)c1oc(-c2ccccc2Cl)nc1S(=O)(=O)c1ccccc1 | -17.1% | 0.09% | -0.11% | 95.5% | 93.2% | 1.2% | 17% (active)
COc1ccc(-c2nnc(NC(=O)c3ccccc3C)o2)cc1 | -8.78% | -11.7% | -2.73% | 27.6% | 25.3% (active) | 1.86% | 0.11%
CCCOC(=O)c1ccc(NC(=O)C2C3C=CC(O3)C2C(=O)O)cc1 (configuration not stated) | -8.39% | -22.8% | -1.49% | 101% | 95.4% | 1.27% | 0.36%
COc1cccc(-c2cc(C(=O)Nn3cnnc3)c3ccccc3n2)c1 | -12.2% | -11.8% | -3.9% | 92.5% | 94.6% | 1.52% | 3.38%
CC(=O)Nc1ccc(S(=O)(=O)Nc2cccc(C(=O)NC(C)(C)C)c2)cc1 | -5.5% | -5.24% | -1.14% | 92.1% | 88.2% | 1.53% | 6.92%
CCc1ccc(NC(=O)c2ccc3c(c2)C(=O)N(Cc2ccco2)C3=O)cc1 | -3.35% | 7.26% | -2.41% | 93.6% | 89.6% | 0.185% | 1.5%
CCc1cccc(C)c1NC(=O)C1CCCO1 (configuration not stated) | -5.15% | -1.12% | -3.29% | 87.3% | 88.1% | 0.695% | 3.57%
CC1(C)NC(=O)N(CC(O)COc2ccc(N3C(=O)c4ccccc4C3=O)cc2)C1=O (configuration not stated) | -3.45% | -3.49% | -1.32% | 102% | 96.5% | 1.87% | 0.17%
CCn1c(=NC(=O)c2ccc(N3C(=O)CCC3=O)cc2)sc2c(OC)ccc(OC)c21 | -5.79% | -11.5% | -0.73% | 97.9% | 92.7% | 1.86% | 8.5%
N#C/C(=C1/CCCCCN1)c1nnc2n1CCCCC2 | -8.48% | 2.4% | -1.1% | 102% | 101% | 0.985% | 3.24%
COc1ccc(C)cc1Nc1cc(C)nc2nc(C)nn12 | -8.41% | 1.49% | -4.98% | 64.4% | 57.3% | 1.47% | 0.57%
CCOC(=O)C1CCCN(C(=O)c2ccccc2Oc2ccccc2)C1 (configuration not stated) | -6.35% | -9.14% | -1.3% | 91.1% | 102% | 0.545% | 1.27%
COc1ccc(CNC(=O)c2ccc(NC(=O)C3CCCO3)cc2)cc1 (configuration not stated) | -16.3% | -0.99% | 0.75% | 98.6% | – | 2.87% | 8.83%

— PubChem BioAssay
